Each structure is given as a SMILES string.

For one data set, the target named is T1, Tryptophan 5-hydroxylase 1 (Rattus norvegicus, UniProt P09810).
T1 sequence (P09810 whole entry): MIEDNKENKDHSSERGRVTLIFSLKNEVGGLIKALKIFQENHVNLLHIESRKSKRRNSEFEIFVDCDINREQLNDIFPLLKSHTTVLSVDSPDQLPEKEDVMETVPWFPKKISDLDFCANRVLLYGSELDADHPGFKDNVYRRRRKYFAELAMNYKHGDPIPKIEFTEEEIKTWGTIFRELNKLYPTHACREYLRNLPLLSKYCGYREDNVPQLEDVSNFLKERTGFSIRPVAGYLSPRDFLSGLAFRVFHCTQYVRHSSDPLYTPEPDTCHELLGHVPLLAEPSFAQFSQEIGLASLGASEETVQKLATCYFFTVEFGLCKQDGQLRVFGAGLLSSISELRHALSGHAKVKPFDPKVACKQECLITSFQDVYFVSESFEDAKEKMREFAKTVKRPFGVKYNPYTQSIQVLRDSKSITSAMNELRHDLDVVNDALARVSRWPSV
Conditions: not given
One may read the IC50 as the concentration that gives 50% inhibition. In turn, `Nc1nc(OC(c2ccc(-c3cccc(F)c3)cc2)C(F)(F)F)cc(-c2ccc(C[C@H](N)C(=O)O)cc2)n1` (some centres not stated) returned an IC50 of 400 nM.

System in another data set: not listed separately
In words: Cytotoxicity against rat RBL2H3 cells by MTT assay. It counts as cell-based. Set-up: concentration or dose not given beside the values. The settings on record: rbl-2h3. In a few lines: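 RBL2H3 cells (α-MEM) or PC12 cells (D-MEM), both with 10% FBS, treated at a single dose in 0.1% DMSO; 0.1% DMSO control; 37 °C, 5% CO2. MTT (5 mg/mL) added 4 h before the end, then SDS/DMF lysis buffer (pH 7.2) for 6 h; absorbance read at 570 nm. Cytotoxicity % calculated from background-corrected OD versus control.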
With `C[C@H]1[C@H](C)CC[C@]2(C(=O)O)CC[C@]3(C)C(=CC[C@@H]4[C@@]5(C)Cc6cnn(-c7ccc(F)cc7)c6C(C)(C)[C@@H]5CC[C@]43C)[C@H]12`, the Activity is given as 1.5%.

Compound `COC(=O)C(Cc1ccccc1)NC(=O)[C@]12CC[C@@H](C)[C@H](C)[C@H]1C1=CC[C@@H]3[C@@]4(C)Cc5cncnc5C(C)(C)[C@@H]4CC[C@@]3(C)[C@]1(C)CC2` (some centres not stated) had an Activity of 2.6%.

Consider `C[C@H]1[C@H](C)CC[C@]2(C(=O)O)CC[C@]3(C)C(=CC[C@@H]4[C@@]5(C)CC[C@H](O)C(C)(C)[C@@H]5CC[C@]43C)[C@H]12` [URSOLIC ACID], for which the Activity came out at 10%.

As for `COC(=O)C(Cc1ccccc1)NC(=O)[C@]12CC[C@@H](C)[C@H](C)[C@H]1C1=CC[C@@H]3[C@@]4(C)Cc5cnn(-c6ccc(F)cc6)c5C(C)(C)[C@@H]4CC[C@@]3(C)[C@]1(C)CC2` (some centres not stated), the Activity came to 2%.

For `CCOC(=O)CNC(=O)[C@]12CC[C@@H](C)[C@H](C)[C@H]1C1=CC[C@@H]3[C@@]4(C)Cc5c([nH]c6ccc(Cl)cc56)C(C)(C)[C@@H]4CC[C@@]3(C)[C@]1(C)CC2`, the Activity was 14.7%.

Consider `COC(=O)C(Cc1ccccc1)NC(=O)[C@]12CC[C@@H](C)[C@H](C)[C@H]1C1=CC[C@@H]3[C@@]4(C)CC[C@H](OC(C)=O)C(C)(C)[C@@H]4CC[C@@]3(C)[C@]1(C)CC2` (some centres not stated), for which the Activity is reported as 12.4%.

On to `CCOC(=O)CNC(=O)[C@]12CC[C@@H](C)[C@H](C)[C@H]1C1=CC[C@@H]3[C@@]4(C)Cc5c([nH]c6ccc(Br)cc56)C(C)(C)[C@@H]4CC[C@@]3(C)[C@]1(C)CC2`, for which the Activity came out at 1.7%.

Regarding `COC(=O)C(CC(C)C)NC(=O)[C@]12CC[C@@H](C)[C@H](C)[C@H]1C1=CC[C@@H]3[C@@]4(C)Cc5c([nH]c6ccc(Br)cc56)C(C)(C)[C@@H]4CC[C@@]3(C)[C@]1(C)CC2` (some centres not stated), the Activity was determined as 3%.

`CC(=O)O[C@H]1CC[C@]2(C)[C@H]3CC=C4[C@@H]5[C@@H](C)[C@H](C)CC[C@]5(C(=O)O)CC[C@@]4(C)[C@]3(C)CC[C@H]2C1(C)C` [O-ACETYLURSOLIC ACID] showed an Activity of 4.1%.

Take `COC(=O)C(CC(C)C)NC(=O)[C@]12CC[C@@H](C)[C@H](C)[C@H]1C1=CC[C@@H]3[C@@]4(C)Cc5cnoc5C(C)(C)[C@@H]4CC[C@@]3(C)[C@]1(C)CC2` (some centres not stated): the Activity is 17.7%.

In turn, `C[C@H]1[C@H](C)CC[C@]2(C(=O)O)CC[C@]3(C)C(=CC[C@@H]4[C@@]5(C)Cc6cnoc6C(C)(C)[C@@H]5CC[C@]43C)[C@H]12` showed an Activity of 2.1%.

Regarding `COC(=O)C(Cc1ccccc1)NC(=O)[C@]12CC[C@@H](C)[C@H](C)[C@H]1C1=CC[C@@H]3[C@@]4(C)Cc5c([nH]c6ccc(Cl)cc56)C(C)(C)[C@@H]4CC[C@@]3(C)[C@]1(C)CC2` (some centres not stated), the Activity worked out at 1.6%.

Regarding `C[C@H]1[C@H](C)CC[C@]2(C(=O)O)CC[C@]3(C)C(=CC[C@@H]4[C@@]5(C)Cc6c([nH]c7ccc(Cl)cc67)C(C)(C)[C@@H]5CC[C@]43C)[C@H]12`, the Activity amounted to 2.9%.

Turning to `C[C@H]1[C@H](C)CC[C@]2(C(=O)O)CC[C@]3(C)C(=CC[C@@H]4[C@@]5(C)Cc6cnn(-c7ccccc7)c6C(C)(C)[C@@H]5CC[C@]43C)[C@H]12`, the Activity turned out to be 2.4%.

`COC(=O)C(CC(C)C)NC(=O)[C@]12CC[C@@H](C)[C@H](C)[C@H]1C1=CC[C@@H]3[C@@]4(C)CCC(=O)C(C)(C)[C@@H]4CC[C@@]3(C)[C@]1(C)CC2` (some centres not stated): the Activity worked out at 2.6%.

`CCOC(=O)CNC(=O)[C@]12CC[C@@H](C)[C@H](C)[C@H]1C1=CC[C@@H]3[C@@]4(C)Cc5cncnc5C(C)(C)[C@@H]4CC[C@@]3(C)[C@]1(C)CC2` yielded an Activity of 1.9%.

In turn, `C[C@H]1[C@H](C)CC[C@]2(C(=O)NCCN3CCCCC3)CC[C@]3(C)C(=CC[C@@H]4[C@@]5(C)Cc6nc7ccccc7nc6C(C)(C)[C@@H]5CC[C@]43C)[C@H]12` displayed an Activity of 52.1%.

As to `CCOC(=O)CNC(=O)[C@]12CC[C@@H](C)[C@H](C)[C@H]1C1=CC[C@@H]3[C@@]4(C)Cc5cn[nH]c5C(C)(C)[C@@H]4CC[C@@]3(C)[C@]1(C)CC2`, the Activity worked out at 0.4%.

Compound `COC(=O)C(CC(C)C)NC(=O)[C@]12CC[C@@H](C)[C@H](C)[C@H]1C1=CC[C@@H]3[C@@]4(C)C=C(C#N)C(=O)C(C)(C)[C@@H]4CC[C@@]3(C)[C@]1(C)CC2` (some centres not stated) registered an Activity of 58.1%.

The compound `COC(=O)C(CC(C)C)NC(=O)[C@]12CC[C@@H](C)[C@H](C)[C@H]1C1=CC[C@@H]3[C@@]4(C)Cc5cnn(-c6ccccc6)c5C(C)(C)[C@@H]4CC[C@@]3(C)[C@]1(C)CC2` (some centres not stated) yielded an Activity of 1.8%.

In the case of `COC(=O)C(CC(C)C)NC(=O)[C@]12CC[C@@H](C)[C@H](C)[C@H]1C1=CC[C@@H]3[C@@]4(C)CC[C@H](OC(C)=O)C(C)(C)[C@@H]4CC[C@@]3(C)[C@]1(C)CC2` (some centres not stated), the Activity is recorded as 6.6%.

The record behind these values is ChEMBL document CHEMBL3286111, “Tryptophan hydroxylase 1 (Tph-1)-targeted bone anabolic agents for osteoporosis” (J Med Chem, 2014).
